Active and inactive are the calls of the source. No cut-off for these calls is given here.
How the values were obtained:
[1] = system: Plasmodium berghei; test: Antimalarial activity against chloroquine-sensitive Plasmodium berghei NK-173 infected in Swiss albino mouse assessed as reduction parasitemia at 76.9 mg/kg, […] by Giemsa staining relative to control; assay type: functional; design: scale not given: the % may be the effect or the level left; conditions: route intraperitoneal
[2] = system: Mus musculus; test: Toxicity in chloroquine-sensitive Plasmodium berghei NK-173 infected Swiss albino mouse assessed as mortality at 38.5 mg/kg, ip administered 4 times per day for 3 days measured up to 4 days; assay type: organism-based; design: dose 38.5 mg/kg, route intraperitoneal; conditions: in vivo
In short: (§1)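 Female Swiss albino mice (18–20 g) were infected i.v. on day 0 with 10^6 parasitized RBC in 0.2 ml PBS from a donor mouse, in groups of 10. Dosing was i.p. over days 0–3 and stopped if toxicity appeared. Chloroquine control was 100 µmoles/kg. Giemsa tail smears and RBC counts were taken on days 4, 7, 8, 9, 10 and 14. Mice were followed for deaths.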

[3] = system: Plasmodium berghei; test: Antimalarial activity against chloroquine-sensitive Plasmodium berghei NK-173 infected in Swiss albino mouse assessed as host survival at 76.9 mg/kg, ip qd for 3 days measured on day 30; assay type: functional; conditions: NK-173, ip, route intraperitoneal; in short: as §1
[4] = system: Leishmania donovani; test: Antileishmanial activity against promastigote forms of Leishmania donovani MHOM/ET/67/HU3 after 3 days by MTT assay; assay type: functional, organism-based; conditions: MHOM/ET/67/HU3, 72 h
In short: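 Log-phase promastigotes at 10^6 cells/mL in supplemented M-199. Serial dilutions gave final concentrations of 100 µM to 50 nM, in triplicate. Incubated 3 days at 27 °C, dark, 5% CO2. Viability read by MTT reduction, with Triton X100/HCl lysis and absorbance at 570 nm. IC50 ± SD.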

[5] = system: Plasmodium berghei; test: Antimalarial activity against chloroquine-sensitive Plasmodium berghei NK-173 infected in Swiss albino mouse assessed as quantal survival at 38.5 mg/kg, ip administered 4 times per day for 3 days measured on day 7; assay type: functional, organism-based; design: dose 38.5 mg/kg; in short: as §1
[6] = system: Mus musculus; test: Toxicity in chloroquine-sensitive Plasmodium berghei NK-173 infected Swiss albino mouse assessed as mortality at 76.9 mg/kg, ip qd for 3 days measured up to 4 days; assay type: organism-based; design: dose 76.9 mg/kg, route intraperitoneal; conditions: in vivo; in short: as §1
[7] = system: Plasmodium berghei; test: Antimalarial activity against chloroquine-sensitive Plasmodium berghei NK-173 infected in Swiss albino mouse assessed as reduction parasitemia at 38.5 mg/kg, ip qd […] by Giemsa staining relative to control; assay type: functional; design: scale not given: the % may be the effect or the level left; conditions: route intraperitoneal
In short: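 Four-day Peters test in female Swiss albino mice (18–20 g), groups of 10. Infected i.v. on day 0 with 10^6 parasitized RBC in 0.2 ml PBS, then dosed i.p. on days 0–3, stopped if toxicity appeared. Parasitemia read from Giemsa-stained tail-blood smears and reported as % reduction at day 4.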

[8] = system: Plasmodium berghei; test: Antimalarial activity against chloroquine-sensitive Plasmodium berghei NK-173 infected in Swiss albino mouse assessed as quantal survival at 38.5 mg/kg, ip qd for 3 days measured on day 7; assay type: functional, organism-based; design: dose 38.5 mg/kg; in short: as §1
[9] = system: Plasmodium berghei; test: Antimalarial activity against chloroquine-sensitive Plasmodium berghei NK-173 infected in Swiss albino mouse assessed as quantal survival at 76.9 mg/kg, ip qd for 3 days measured on day 14; assay type: functional, organism-based; design: dose 76.9 mg/kg; in short: as §1
[10] = system: Mus musculus; test: Toxicity in chloroquine-sensitive Plasmodium berghei NK-173 infected Swiss albino mouse assessed as death day at 100 mg/kg, ip bid for 3 days measured up to 4 days; assay type: organism-based; design: dose 100 mg/kg, route intraperitoneal; conditions: in vivo; in short: as §1
[11] = system: Plasmodium berghei; test: Antimalarial activity against chloroquine-sensitive Plasmodium berghei NK-173 infected in Swiss albino mouse assessed as quantal survival at 38.5 mg/kg, ip qd for 3 days measured on day 10; assay type: functional, organism-based; design: dose 38.5 mg/kg; in short: as §1
[12] = system: Plasmodium berghei; test: Antimalarial activity against chloroquine-sensitive Plasmodium berghei NK-173 infected in Swiss albino mouse assessed as quantal survival at 100 mg/kg, ip bid for 3 days measured on day 14; assay type: functional, organism-based; design: dose 100 mg/kg; in short: as §1
[13] = Cytotoxicity against Swiss mouse peritoneal macrophages at 20 uM after 5 days by MTT assay; assay type: cell-based, Peritoneal macrophage cell
In short: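 Thioglycolate-elicited peritoneal macrophages from female Swiss mice, 5 × 10^4/well in RPMI 1640 with 10% FCS, 25 mM Hepes and 2 mM L-glutamine. Washed at 4 h to remove fibroblasts. Drug-containing medium added at 48 h, stopped at day 5. Viability read by MTT.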

[14] = system: Plasmodium berghei; test: Antimalarial activity against chloroquine-sensitive Plasmodium berghei NK-173 infected in Swiss albino mouse assessed as host survival at 38.5 mg/kg, ip qd for 3 days measured on day 30; assay type: functional; conditions: NK-173, ip, route intraperitoneal; in short: as §1
[15] = system: Leishmania donovani; test: Antileishmanial activity against amastigotes forms of Leishmania donovani MHOM/ET/67/HU3 infected in Swiss mouse peritoneal macrophages at 20 uM after 5 days; assay type: functional, organism-based
In short: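 Peritoneal macrophages from female Swiss mice (18–20 g) infected after 24 h with stationary-phase L. donovani promastigotes at 10 parasites per macrophage. Free promastigotes removed at 18 h, then amastigotes treated. Medium with drug renewed at 48 h, stopped at day 5. Percentage of infected macrophages scored microscopically after Giemsa staining. Run in triplicate.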

[16] = system: Mus musculus; test: Toxicity in chloroquine-sensitive Plasmodium berghei NK-173 infected Swiss albino mouse assessed as mortality at 38.5 mg/kg, ip qd for 3 days measured up to 4 days; assay type: organism-based; design: dose 38.5 mg/kg, route intraperitoneal; conditions: in vivo; in short: as §1
[17] = system: Plasmodium berghei; test: Antimalarial activity against chloroquine-sensitive Plasmodium berghei NK-173 infected in Swiss albino mouse assessed as quantal survival at 38.5 mg/kg, ip administered 4 times per day for 3 days measured on day 14; assay type: functional, organism-based; design: dose 38.5 mg/kg; in short: as §1
[18] = system: Plasmodium berghei; test: Antimalarial activity against chloroquine-sensitive Plasmodium berghei NK-173 infected in Swiss albino mouse assessed as quantal survival at 76.9 mg/kg, ip qd for 3 days measured on day 7; assay type: functional, organism-based; design: dose 76.9 mg/kg; in short: as §1
[19] = system: Plasmodium berghei; test: Antimalarial activity against chloroquine-sensitive Plasmodium berghei NK-173 infected in Swiss albino mouse assessed as host survival at 38.5 mg/kg, ip administered 4 times per day for 3 days measured on day 30; assay type: functional; conditions: NK-173, ip, route intraperitoneal; in short: as §1
[20] = system: Plasmodium berghei; test: Antimalarial activity against chloroquine-sensitive Plasmodium berghei NK-173 infected in Swiss albino mouse assessed as quantal survival at 38.5 mg/kg, ip qd for 3 days measured on day 9; assay type: functional, organism-based; design: dose 38.5 mg/kg; in short: as §1
[21] = system: Plasmodium berghei; test: Antimalarial activity against chloroquine-sensitive Plasmodium berghei NK-173 infected in Swiss albino mouse assessed as host survival at 100 mg/kg, ip bid for 3 days measured on day 30; assay type: functional; conditions: NK-173, ip, route intraperitoneal; in short: as §1
[22] = system: Plasmodium berghei; test: Antimalarial activity against chloroquine-sensitive Plasmodium berghei NK-173 infected in Swiss albino mouse assessed as quantal survival at 38.5 mg/kg, ip administered 4 times per day for 3 days measured on day 8; assay type: functional, organism-based; design: dose 38.5 mg/kg; in short: as §1
[23] = system: Plasmodium falciparum; test: Antimalarial activity against Plasmodium falciparum 3D7 infected in human O positive erythrocytes assessed as reduction of parasite growth after 24 to 44 hrs by Giemsa staining; assay type: functional, organism-based
In short: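 Sorbitol-synchronized ring-stage 3D7 parasites in O+ erythrocytes (5% v/v suspension, 0.5% parasitemia) exposed to compounds from DMSO stock for 44 h at 37 °C. Growth measured by pLDH ELISA after freeze-thaw hemolysis and by Giemsa thin smears at 24 and 44 h, counting at least 5000 erythrocytes. Expressed as % reduction against medium-only control.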

[24] = system: Trypanosoma brucei brucei; test: Trypanocidal activity against Trypanosoma brucei brucei by drug incubation infectivity test; assay type: functional; conditions: read-out: MEC
[25] = system: Plasmodium berghei; test: Antimalarial activity against chloroquine-sensitive Plasmodium berghei NK-173 infected in Swiss albino mouse assessed as quantal survival at 76.9 mg/kg, ip qd for 3 days measured on day 10; assay type: functional, organism-based; design: dose 76.9 mg/kg; in short: as §1
[26] = system: Plasmodium berghei; test: Antimalarial activity against chloroquine-sensitive Plasmodium berghei NK-173 infected in Swiss albino mouse assessed as quantal survival at 38.5 mg/kg, ip qd for 3 days measured on day 14; assay type: functional, organism-based; design: dose 38.5 mg/kg; in short: as §1

With `COc1cc(-c2c3nc(c(N4C(=O)CC[C@H]4C(=O)O)c4ccc([nH]4)c(-c4cc(OC)c(OC)c(OC)c4)c4nc(cc5ccc2[nH]5)C=C4)C=C3)cc(OC)c1OC` the Activity [1] was 40%, the Activity [2] was “Non-toxic” and the survival at 76.9 mg/kg [3] was 0%. For the same compound, the IC50 [4] was 57.2 µM, the Survival [5] was “Active” and the Activity [6] was “Non-toxic”. The Activity [7] was 0%, the Survival [8] was “Active” and the Survival [9] was “inactive”. For the same compound, the Time [10] was 2 days, the Survival [11] was “inactive” and the Survival [12] was “inactive”. The CC50 at 120 h [13] was > 100 µM, the survival at 38.5 mg/kg [14] was 0% and the Activity [15] was “inactive”. The Activity [16] was “Non-toxic”, the Survival [17] was “inactive” and the Survival [18] was “Active”. The survival at 38.5 mg/kg [19] was 0%, the Survival [20] was “inactive” and the survival at 100 mg/kg [21] was 0%. For the same compound, the Survival [22] was “Active”, the IC50 [23] was 0.02 µM and the minimal effective concentration [24] was 25 µM. The Survival [25] was “inactive” and the Survival [26] was “inactive”.
